Test results taken from ChEMBL document CHEMBL3351544, “Discovery of (S)-1-(1-(Imidazo[1,2-a]pyridin-6-yl)ethyl)-6-(1-methyl-1H-pyrazol-4-yl)-1H-[1,2,3]triazolo[4,5-b]pyrazine (volitinib) as a highly potent and selective mesenchymal-epithelial transition factor (c-Met) inhibitor in clinical development for treatment of cancer” (J Med Chem, 2014).
pIC50: −log10 of the molar value. Converted amounts (≈) assume the structure as drawn.

Experiments:
NCI-H441 = test: Antiproliferative activity against human NCI-H441 cells assessed as HGF-induced proliferation after 72 hrs by MTT assay; settings: NCI-H441, 72 h
[1] = Metabolic stability in mouse liver microsomes assessed as compound remaining at 1 uM after 30 mins; assay type: ADME; settings: read-out: Stability
Method in brief: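 Compound at 1 µM incubated in duplicate with mouse liver microsomes (0.5 mg/mL). Final 3 mM MgCl2 and 1 mM EDTA, NADPH-regenerating system in 50 mM potassium phosphate, pH 7.4. Incubated at 37 °C for 0 and 30 min, DMSO at most 0.1%. Quenched with cold acetonitrile containing internal standard, centrifuged, supernatant analysed. Reported as % parent remaining.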

[2] = Oral bioavailability in ICR mouse at 14.1 mg/kg; assay type: ADME, organism-based; settings: in vivo
Method in brief: (§1)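 Male ICR mice, n=3. Oral dose 14.1 mg/kg as a suspension in 0.5% CMC acidified with HCl to pH 2.1. Paired iv arm at 2.5 mg/kg in saline with 10% Solutol HS 15, 10% ethanol and 0.25% DMSO. Staggered blood sampling between 5 min and 24 h post-dose. Plasma levels measured by LC/MS/MS.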

U-87MG ATCC = test: Antitumor activity against human U87MG cells xenografted in mouse model assessed as tumor growth inhibition at 1 to 10 mg/kg, po once daily up to 21 days; assay type: functional, organism-based
Method in brief: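 Female athymic nude mice (6-8 weeks) inoculated in the flank with U87MG glioma cells (3×10^6/mouse). At 200 mm3 tumours, randomized to vehicle or treatment. Oral dosing once daily at 1.0, 2.5 and 10.0 mg/kg in 0.5% CMC-Na, pH 2.1, for 21 days. Tumour size measured 2-3 times weekly, TV=(L×W²)/2. %TGI from mean volume change from first to last treatment day versus vehicle.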

[3] = Apparent volume of distribution in ICR mouse at 2.5 mg/kg, iv; assay type: ADME, organism-based; set-up: dose 2.5 mg/kg, route intravenous; settings: in vivo, read-out: Vz
Method in brief: (§2)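 Male ICR mice, n=3, given 2.5 mg/kg iv in saline containing 10% Solutol HS 15, 10% ethanol and 0.25% DMSO. Blood sampled at staggered times from 5 min to 24 h. Plasma concentrations measured by LC/MS/MS. Parameters derived from the iv dosing.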

[4] = Cmax in ICR mouse at 14.1 mg/kg, po; assay type: ADME, organism-based; set-up: dose 14.1 mg/kg, route oral; settings: in vivo; method in brief: as §1
[5] = Antitumor activity against human U87MG cells xenografted in mouse model assessed as tumor growth inhibition at 2.5 mg/kg, po once daily up to 21 days; assay type: functional, U-87MG ATCC; settings: U-87 MG, 504 h, read-out: TGI
Method in brief: (§3)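 Female athymic nude mice, 6-8 weeks old, inoculated in the flank with 3×10^6 U87MG glioma cells. Randomised once tumours reached 200 mm3. Dosed orally once daily for 21 days in 0.5% CMC-Na, pH 2.1, against vehicle controls. Tumour size measured 2-3 times weekly; volume = L×W²/2. %TGI from change in mean volume, first to last treatment day. Body weight recorded.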

Mus musculus [6] = test: Toxicity in human U87MG cells xenografted mouse model assessed as body weight loss at 1 to 10 mg/kg, po once daily up to 21 days; assay type: organism-based, U-87MG ATCC; set-up: dose 1-10 mg/kg, route oral; settings: in vivo, 504 h; method in brief: as §3
[7] = AUC (0 to 8 hrs) in ICR mouse at 14.1 mg/kg, po; assay type: ADME, organism-based; set-up: time < 8 hr, dose 14.1 mg/kg, route oral; settings: plasma; method in brief: as §1
[8] = Solubility of the compound in aqueous buffer at pH 1.2 by HPLC method; assay type: physicochemical
Method in brief: (§4)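 Excess solid shaken 48 h at 20 °C in pH 1.2 KCl/HCl buffer or pH 7.4 sodium phosphate buffer. Centrifuged 10 min at 4000 rpm, supernatant diluted in mobile phase and quantified by HPLC.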

[9] = Half life in ICR mouse at 14.1 mg/kg, po; assay type: ADME, organism-based; set-up: dose 14.1 mg/kg, route oral; settings: in vivo; method in brief: as §1
Mus musculus [10] = test: Inhibition of c-Met autophosphorylation in mouse xenografted with human NCI-H441 cells at 3 mg/kg, po administered as single doss after 6 hrs by ELISA method; assay type: functional; settings: NCI-H441, 6 h
Method in brief: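 Female athymic mice, 6-8 weeks old, n=4, co-implanted subcutaneously with 2×10^6 NCI-H441 cells and 1×10^6 HGF-secreting MRC-5 cells. At 300 mm3, about two weeks, given a single 3 mg/kg oral dose in 0.5% CMC, pH 2.1. Tumours harvested at 6 h and homogenised in lysis buffer with phosphatase and protease inhibitors. Phospho-Met and total Met measured by ELISA, compared with vehicle.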

[11] = Metabolic stability in human liver S9 fraction assessed as compound remaining in presence of NADPH at 1 mg/mL after 60 mins by LC-MS/PDA analysis; assay type: ADME, subcellular; settings: read-out: Stability
Method in brief: (§5)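 Compound incubated at 37 °C for 0 and 60 min with human liver S9 (1 mg/ml). Buffer was 50 mM potassium phosphate, pH 7.4, with 3 mM MgCl2 and 1 mM EDTA, with or without an NADPH-regenerating system. Stopped with ice-cold acetonitrile, supernatant dried and reconstituted in 50% methanol. Analysed by LC-MSn/PDA; relative amounts estimated from UV peak intensity at 348 nm.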

[12] = Plasma clearance in ICR mouse at 2.5 mg/kg, iv; assay type: ADME, organism-based; set-up: dose 2.5 mg/kg, route intravenous; method in brief: as §2
[13] = target: T1, Hepatocyte growth factor receptor (Homo sapiens, UniProt P08581); test: Inhibition of c-Met autophosphorylation in human NCI-H441 cells for 1 hr by ELISA; assay type: cell-based
[14] = target: T1, Hepatocyte growth factor receptor; test: Inhibition of c-Met (unknown origin) using Poly E4Y substrate and ATP incubated for 45 mins by fluorescence polarization assay
[15] = Antitumor activity against human U87MG cells xenografted in mouse model assessed as tumor growth inhibition at 10 mg/kg, po once daily up to 21 days; assay type: functional, U-87MG ATCC; settings: U-87 MG, 504 h, read-out: TGI; method in brief: as §3
[16] = Metabolic stability in human liver S9 fraction assessed as compound remaining in absence of NADPH at 1 mg/mL after 60 mins by LC-MS/PDA analysis; assay type: ADME; settings: read-out: Stability; method in brief: as §5
[17] = Antitumor activity against human U87MG cells xenografted in mouse model assessed as tumor growth inhibition at 1 mg/kg, po once daily up to 21 days; assay type: functional, U-87MG ATCC; settings: U-87 MG, 504 h, read-out: TGI; method in brief: as §3
[18] = Solubility of the compound in aqueous buffer at pH 7.4 by HPLC method; assay type: physicochemical; method in brief: as §4

`FC(F)(F)Cn1cc(-c2cnc3nnn(Cc4n[nH]c5ncccc45)c3n2)cn1` gave a pIC50 (NCI-H441) of 7.15 and a remaining at 0.5 h, 1 µM [1] of 83%.
In the case of `C[C@@H](c1ccc2nccn2c1)n1nnc2ncc(-c3cnn(C)c3)nc21` [SAVOLITINIB], the pIC50 (NCI-H441) was 8.22, the bioavailability [2] was 27.2% and the TGI (U-87MG ATCC) was “Dose-dependent effect”. The Vd [3] was 1.2 L/kg, the Cmax [4] was 4950 ng/mL and the inhibition in vivo at 2.5 mg/kg [5] was 76.6%. For the same compound, the Activity (Mus musculus [6]) was “Non-toxic”, the AUC(0-t) at 8 h [7] was 5590 ng·h/mL and the solubility [8] was 31.8 mg/mL (≈ 92.1 mM). It also gave a half-life [9] of 1.7 h, an inhibition in vivo at 3 mg/kg (Mus musculus [10]) of 84.7% and a remaining at 1 h [11] of 99.1%. It also gave a clearance [12] of 11 mL/min/kg, a pIC50 [13] of 8.52 and a pIC50 [14] of 8.30. The inhibition in vivo at 10 mg/kg [15] was 92.8%, the remaining at 1 h [16] was 99.7% and the inhibition in vivo at 1 mg/kg [17] was 52.8%. It also gave a solubility [18] of 0.02 mg/mL (≈ 0.0579 mM).
Work on `C[C@@H](c1ccc2nccn2c1)n1nnc2nc(O)c(-c3cnn(C)c3)nc21` yielded a solubility [8] of 20.9 mg/mL (≈ 57.8 mM) and a solubility [18] of 0.02 mg/mL (≈ 0.0553 mM).
For `Cn1cc(-c2cnc3nnn(Cc4ccn5nccc5c4)c3n2)cn1`, the pIC50 (NCI-H441) was 6.74 and the remaining at 0.5 h, 1 µM [1] was 36.7%.
`OCCn1cc(-c2cnc3nnn(Cc4ccc5nccn5c4)c3n2)cn1` showed a pIC50 (NCI-H441) of 6.74.
In the case of `Cn1cc(-c2cnc3nnn(Cc4ccc5nccn5c4)c3n2)cn1`, the pIC50 (NCI-H441) was 7.14, the bioavailability [2] was 46% and the Vd [3] was 5.4 L/kg. It also gave a Cmax [4] of 1380 ng/mL, an AUC(0-t) at 8 h [7] of 1070 ng·h/mL and a half-life [9] of 1.3 h. The remaining at 0.5 h, 1 µM [1] was 70.8% and the clearance [12] was 71.3 mL/min/kg.
With `OCCn1cc(-c2cnc3nnn(Cc4c[nH]c5ncccc45)c3n2)cn1` the pIC50 (NCI-H441) was 7.60 and the remaining at 0.5 h, 1 µM [1] was 82.6%.
`Cn1cc(-c2cnc3nnn(Cc4ccc5ncnn5c4)c3n2)cn1` showed a pIC50 (NCI-H441) of 6.37.
For `OCCn1cc(-c2cnc3nnn(Cc4n[nH]c5ncccc45)c3n2)cn1`, the pIC50 (NCI-H441) was 6.54.
`Cn1cc(-c2cnc3nnn(Cc4ccc5nccn5n4)c3n2)cn1` showed a pIC50 (NCI-H441) of 6.35.
`Cn1cc(-c2cnc3nnn(Cc4n[nH]c5ncccc45)c3n2)cn1` showed a pIC50 (NCI-H441) of 7.18 and a remaining at 0.5 h, 1 µM [1] of 102%.
For `C[C@@H](c1ccn2nccc2c1)n1nnc2ncc(-c3cnn(CCO)c3)nc21`, the pIC50 (NCI-H441) was 7.80.
With `Cn1cc(-c2cnc3nnn(Cc4ccc5ncccc5c4)c3c2)cn1` the pIC50 [14] was < 6.00.
With `N#Cc1ccc(-c2cnc3nnn(Cc4n[nH]c5ncccc45)c3n2)cn1` the pIC50 (NCI-H441) was 6.76.
In the case of `OCCn1cc(-c2cnc3nnn(Cc4ccn5nccc5c4)c3n2)cn1`, the pIC50 (NCI-H441) was 7.18, the bioavailability [2] was 90.8% and the Vd [3] was 2.4 L/kg. The Cmax [4] was 1920 ng/mL, the AUC(0-t) at 8 h [7] was 7000 ng·h/mL and the half-life [9] was 3.7 h. The remaining at 0.5 h, 1 µM [1] was 93.3% and the clearance [12] was 21.5 mL/min/kg.
In the case of `C[C@H](c1ccc2nccn2c1)n1nnc2ncc(-c3cnn(C)c3)nc21`, the pIC50 (NCI-H441) was 6.95, the pIC50 [13] was 7.49 and the pIC50 [14] was 7.49.
`Fc1ccc(-c2cnc3nnn(Cc4ccc5nccn5c4)c3n2)cc1` gave a pIC50 (NCI-H441) of 6.94.
With `C[C@H](c1ccn2nccc2c1)n1nnc2ncc(-c3cnn(CCO)c3)nc21` the pIC50 (NCI-H441) was 6.78.
Compound `N#Cc1ccc(-c2cnc3nnn(Cc4ccc5nccn5c4)c3n2)cn1` has a pIC50 (NCI-H441) of 6.69.
With `FC(F)(F)Cn1cc(-c2cnc3nnn(Cc4ccn5nccc5c4)c3n2)cn1` the pIC50 (NCI-H441) was 7.11 and the remaining at 0.5 h, 1 µM [1] was 63.6%.
Work on `FC(F)(F)Cn1cc(-c2cnc3nnn(Cc4ccc5nccn5c4)c3n2)cn1` yielded a pIC50 (NCI-H441) of 6.98.
Work on `Cn1cc(-c2cnc3nnn(Cc4cc5[nH]ncc5s4)c3n2)cn1` yielded a pIC50 (NCI-H441) of 6.75 and a remaining at 0.5 h, 1 µM [1] of 19.4%.
For `Cn1cc(-c2cnc3nnn(Cc4cc5cnccc5s4)c3n2)cn1`, the pIC50 (NCI-H441) was 6.75 and the remaining at 0.5 h, 1 µM [1] was 23.5%.
